Data: ChEMBL document CHEMBL1149080, “Synthesis and structure-activity relationships of 2-phenyl-1-[(pyridinyl- and piperidinylmethyl)amino]-3-(1H-1,2,4-triazol-1-yl)propan-2-ols as antifungal agents” (2009)
Values after ≈ are worked out from the molar mass of the structure shown.

What was measured:
[1] = system: Aspergillus fumigatus; experiment: Antifungal activity against Aspergillus fumigatus AF98003; format: functional
Outline: (§1)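 Growth inhibition of each strain in vitro, following an earlier method; endpoint is MIC80, the lowest concentration giving 80% growth inhibition, in ng mL-1. Values are means of triplicate determinations, with standard deviation given.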

[2] = system: Candida albicans; experiment: Antifungal activity against Candida albicans CA98001; format: functional; outline: as §1

SMILES | MIC80 [1] | MIC80 [2]
OC(CNCc1ccccn1)(Cn1cncn1)c1ccc(Cl)cc1Cl (stereo unspecified) | > 30 µg/mL | 0.023 µg/mL (≈ 0.0608 µM)
CC(C)(C)OC(=O)N1CCC(CNCC(O)(Cn2cncn2)c2ccc(F)cc2F)CC1 (stereo unspecified) | > 30 µg/mL | 0.027 µg/mL (≈ 0.0598 µM)
CCC(C)n1ncn(-c2ccc(N3CCN(c4ccc(OCC5COC(Cn6cncn6)(c6ccc(Cl)cc6Cl)O5)cc4)CC3)cc2)c1=O (stereo unspecified) [ITRACONAZOLE] | 0.42 µg/mL (≈ 0.595 µM) | 
OC(CNCC1CCNCC1)(Cn1cncn1)c1ccc(Cl)cc1Cl (stereo unspecified) | > 30 µg/mL | 0.12 µg/mL (≈ 0.312 µM)
CN(CC1CCN(C(=O)OC(C)(C)C)CC1)CC(O)(Cn1cncn1)c1ccc(Cl)cc1Cl (stereo unspecified) | > 30 µg/mL | 0.039 µg/mL (≈ 0.0782 µM)
OC(CNCC1CCNCC1)(Cn1cncn1)c1ccc(F)cc1F (stereo unspecified) | > 30 µg/mL | 1.41 µg/mL (≈ 4.01 µM)
OC(CNCc1cccnc1)(Cn1cncn1)c1ccc(Cl)cc1Cl (stereo unspecified) | > 30 µg/mL | 0.037 µg/mL (≈ 0.0978 µM)
OC(CNCc1ccncc1)(Cn1cncn1)c1ccc(F)cc1F (stereo unspecified) | > 30 µg/mL | 0.083 µg/mL (≈ 0.24 µM)
OC(CNCc1cccnc1)(Cn1cncn1)c1ccc(F)cc1F (stereo unspecified) | > 30 µg/mL | 0.13 µg/mL (≈ 0.376 µM)
CN(CC1CCN(C(=O)OC(C)(C)C)CC1)CC(O)(Cn1cncn1)c1ccc(F)cc1F (stereo unspecified) | > 30 µg/mL | 0.153 µg/mL (≈ 0.329 µM)
CC(C)(C)OC(=O)N1CCC(CNCC(O)(Cn2cncn2)c2ccc(Cl)cc2Cl)CC1 (stereo unspecified) | > 30 µg/mL | 0.026 µg/mL (≈ 0.0537 µM)
OC(Cn1cncn1)(Cn1cncn1)c1ccc(F)cc1F [FLUCONAZOLE] |  | 0.19 µg/mL (≈ 0.62 µM)
OC(CNCc1ccccn1)(Cn1cncn1)c1ccc(F)cc1F (stereo unspecified) | > 30 µg/mL | 0.22 µg/mL (≈ 0.637 µM)
OC(CNCc1ccncc1)(Cn1cncn1)c1ccc(Cl)cc1Cl (stereo unspecified) | > 30 µg/mL | 0.036 µg/mL (≈ 0.0952 µM)
